Here are results for eight compounds from ChEMBL document CHEMBL1129672, “Ionophore properties of monensin derivatives studied on human erythrocytes by 23Na NMR and K+ and H+ potentiometry: relationship with antimicrobial and antimalarial activities” (J Med Chem, 1996).

Assay [1] concerns Bacillus cereus. The experiment in a line: Minimum Inhibitory concentration against Bacillus cereus ATCC 14579. Format: functional. In short, it runs like this:
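Broth dilution in Mueller-Hinton broth pH 7.4, 24 h incubation at 27 °C. Ionophores diluted in DMSO across 18 tubes, 100 ug/mL down to 1.56 ng/mL.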

For assay [2], the system named is Plasmodium falciparum. As to the kind of experiment: In vitro inhibitory activity against Plasmodium falciparum. Format: functional, organism-based. In short, it runs like this:
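Nigerian strain kept in human erythrocytes, 7% hematocrit, RPMI 1640 + 25 mM Hepes pH 7.4 + 10% AB+ serum, 37 °C, candle jar. Drugs from DMSO stocks (final solvent ≤0.25%), 1–2% hematocrit, 0.3–0.8% parasitemia, 48 h, then [3H]hypoxanthine 12–18 h. Filter-bound counts as % of drug-free control; IC50 from log dose plot, ≥2 experiments in triplicate.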

≈ marks a conversion by molar mass, not a printed value. Where only a bound is given, the exact number is not on record here.

What is called MIC is the lowest concentration that inhibits growth of the organism. Read a high MIC as a need for much substance. In general, IC50 refers to the concentration that inhibits the measured activity by half. Read a high IC50 as lower potency. In assay [1], `C[C@@H]1C[C@H](C)[C@@H](C)O[C@@]1(O)COC(=O)c1cccs1` displayed a minimum inhibitory concentration (MIC) of 0.02 µg/mL (≈ 0.0703 µM). This compound also had an IC50 in assay [2] of 0.0027 µg/mL (≈ 0.00949 µM).
`C[C@@H]1C[C@H](C)[C@@H](C)OC1O` (stereo partly specified) displayed an MIC in assay [1] of 0.39 µg/mL (≈ 2.7 µM). In assay [2], this compound registered an IC50 of 0.0119 µg/mL (≈ 0.0827 µM).
`C[C@@H]1C[C@H](C)[C@@H](C)O[C@@]12COC(=O)O2` displayed an MIC in assay [1] of 1.56 µg/mL (≈ 7.79 µM). In addition, the half-maximal inhibitory concentration (IC50) in assay [2] came to 0.00075 µg/mL (≈ 0.00375 µM).
Compound `C[C@@H]1C[C@H](C)[C@@H](C)O[C@@]12COC(c1ccccc1)O2` (stereo partly specified) registered an MIC in assay [1] of 6.25 µg/mL (≈ 23.8 µM). This compound also yielded an IC50 in assay [2] of 0.75 µg/mL (≈ 2.86 µM).
In assay [1], `C[C@@H]1C[C@H](C)[C@@H](C)O[C@@]1(O)CO` registered an MIC of 1.56 µg/mL (≈ 8.95 µM). Also, the IC50 in assay [2] came to 0.00165 µg/mL (≈ 0.00947 µM).
As for `Cc1ccc(S(=O)(=O)OC[C@]2(O)O[C@H](C)[C@@H](C)C[C@H]2C)cc1`, in assay [1], the MIC is 0.78 µg/mL (≈ 2.37 µM). For the same compound, the IC50 in assay [2] was 0.00125 µg/mL (≈ 0.00381 µM).
On to `C[C@@H]1C[C@H](C)[C@@H](C)O[C@@]1(O)COC(=O)Nc1ccc(Cl)cc1`, for which the MIC in assay [1] was determined as 0.05 µg/mL (≈ 0.153 µM). The same compound displayed an IC50 in assay [2] of 0.00125 µg/mL (≈ 0.00381 µM).
With `C[C@H](C[C@H](C)[C@@H](C)O)[C@H](O)CO`, the MIC in assay [1] is over 50 µg/mL. The same compound had an IC50 in assay [2] of 5.25 µg/mL (≈ 29.8 µM).
